Screening results: PubChem, Broad Institute
E-sel inducer – E-selectin induction in HUVECs, primary screen, imaging, HUVEC, immunofluorescence imaging, single point; 0.37% of 260,000 active; activation, % at 7.58 µM; AID 686992, 2013; normalized: neutral wells 0, TNF-alpha wells 100; P16581;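 active = mean E-selectin-positive cell signal at least 10% of the positive control, reached in at least 60% of replicates, without over 20% cell loss; inconclusive = no rule given, readout overlaps actives, possibly toxicity-flagged; inactive = the rest, including those meeting only one limit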
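System: HUVEC, human umbilical vein endothelial cells; quantity: 3,000 cells/well; buffer or medium: EGM-2 medium, gelatin-coated wells; dosing: single-point compound dose; detection: immunofluorescence imaging; evaluation: % PE-positive cells; benchmarks: TNF-alpha, DMSO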
RAD52 anneal inh – RAD52 DNA annealing inhibitors, primary screen, biochemical, FRET, single point, set 2; 0.46% of 360,000 active; inhibition, % at 18.7 µM; recombinant RAD52 DNA annealing, FRET fluorescence; DNA repair protein RAD52 homolog (Homo sapiens), P43351;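 active = every replicate showing at least 50% inhibition; inconclusive = mean inhibition at least 50% but not in every replicate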
XiGFP reactiv – activators of inactive X chromosome reactivation, primary screen, imaging, XiGFP fibroblasts, GFP high-content imaging, set 2 | activation, % at 7.58 µM | 0.055% of 360,000 active | XiGFP mouse fibroblasts, % GFP-positive cells imaging, 3 d; cells co-treated with 5-aza-dC sensitizer; scaled so ellipticine positive control = 100% | AID 743238, 2013;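 active = mean normalized replicate activation at least 10% and every replicate at or above 10%; inconclusive = only one of the two criteria met; inactive = mean below 10% and not all replicates reach 10%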;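 note: 0% = median of on-plate neutral control wells and 100% = ellipticine 6 µM median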
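material = 68-5-11 XiGFP fibroblast line | medium = DMEM plus 5-aza-dC sensitizer | schedule = 3 days compound exposure | benchmarks = positive control ellipticine, 6 µM final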
rRNA inh HTS – reduced GFP signal of wild-type E. coli, primary screen, bacterial rRNA inhibitor project, GFP/RFP fluorescence, OD600, single point; E. coli WT GFP vs humanized-ribosome RFP mutants, 24 h; active compounds read low; DMSO median 0, no signal -100; GFP signal change (wild-type ribosome), % (no concentration beside the values); 1.6% of 350,000 active; AID 720706, 2013;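 active = significant combined selectivity score with lowered wild-type GFP, culture density cut under 30%, mutant RFP and density less affected; inactive = any of these conditions unmet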
PglD inh – C. jejuni PglD acetyltransferase inhibitors, primary screen, biochemical, DTNB colorimetric, single point; 0.098% of 360,000 active; inhibition, % at 12.5 µM; purified PglD enzyme, DTNB colorimetric CoA detection; in the data active = inhibition above about 16%, passing the limit was not always enough; inconclusive = no clear call, values can overlap the other calls
RAD54 branch – inhibitors of human RAD54 branch migration, primary screen, biochemical, fluorescence, single point. DNA repair and recombination protein RAD54-like (Homo sapiens), Q92698. RAD54 Holliday junction branch migration, FAM/BHQ fluorescence. inhibition, % at 10.4 µM. 0.14% of 360,000 active. AID 602329, 2012;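 active = mean normalized replicate activity at least 40 and at least half of replicates scoring 40 or more; inconclusive = only one of the two criteria met; inactive = mean below 40 and under half of replicates reaching 40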;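 note: 0% = median of neutral control wells and 100% = median of positive control wells; inhibitors cause a drop in the FAM fluorescence signal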
Target sequence (Q92698 whole entry, looked up): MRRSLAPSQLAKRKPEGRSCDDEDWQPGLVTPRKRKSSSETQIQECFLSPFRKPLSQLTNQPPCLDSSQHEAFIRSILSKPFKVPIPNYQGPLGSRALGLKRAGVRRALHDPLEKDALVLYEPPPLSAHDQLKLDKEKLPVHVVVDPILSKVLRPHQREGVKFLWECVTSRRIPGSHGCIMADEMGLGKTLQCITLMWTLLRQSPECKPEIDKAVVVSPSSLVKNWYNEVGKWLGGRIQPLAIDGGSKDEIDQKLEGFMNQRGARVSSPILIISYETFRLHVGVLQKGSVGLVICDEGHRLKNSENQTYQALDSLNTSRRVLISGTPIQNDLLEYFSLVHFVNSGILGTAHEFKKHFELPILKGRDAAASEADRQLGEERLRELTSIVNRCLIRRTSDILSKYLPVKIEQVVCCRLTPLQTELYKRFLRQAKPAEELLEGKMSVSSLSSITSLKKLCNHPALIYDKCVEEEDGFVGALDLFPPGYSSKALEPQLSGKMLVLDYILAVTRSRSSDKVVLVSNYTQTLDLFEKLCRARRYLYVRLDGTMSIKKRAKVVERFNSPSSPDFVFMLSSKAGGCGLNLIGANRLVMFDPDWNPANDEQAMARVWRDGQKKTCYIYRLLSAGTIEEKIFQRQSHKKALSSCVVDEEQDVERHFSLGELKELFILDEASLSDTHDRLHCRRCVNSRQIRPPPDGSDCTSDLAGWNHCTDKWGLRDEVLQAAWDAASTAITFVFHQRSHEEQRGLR
DNA binding – DNA binding of candidate compounds, dose response, artefact control for RAD54 inhibitor project, biochemical, fluorescence polarization, cherry-pick. shares compounds with RAD54 branch. 8% of 460 active. AID 651673, 2012. AC50, µM (doses to about 35 µM), for the others: at the highest dose activity change, negative = DNA binding. Acridine orange-DNA displacement, 20 min;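 active = signal drop giving an AC50 within twice the top valid tested concentration of each sample, actives reach about 35 µM in these data; inactive = activity opposite to expected, plus the rest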;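 note: polarization loss reports compound binding to salmon sperm DNA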
RAD52 DNA ctr – DNA-binding compounds via dye displacement, dose response, artefact control for RAD52 inhibitor project, biochemical, fluorescence polarization, cherry-pick. AID 652128, 2013. AC50, µM. Salmon sperm DNA/acridine orange FP displacement. shares compounds with RAD52 anneal inh. 8% of 1,000 active;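 active = fitted half-maximal concentration for signal loss at or below twice the highest dose tested, in every separate run, actives reach about 64 µM in these data; inconclusive = runs disagree, or flat partial signal loss, or poor fit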
An asterisk follows results filed as active; i = inactive; ? = inconclusive; / = no result given; ! = not active in a repeat. Rows were chosen to be rich in hits. Some 2% of all compounds tested hit in one or more screens of this group.

SMILES	E-sel inducer	RAD52 anneal inh	XiGFP reactiv	rRNA inh HTS	PglD inh	RAD54 branch	DNA binding	RAD52 DNA ctr
CCCCOC(=O)C[N+](C)(C)CCOC1CC2CCC1(C)C2(C)C (stereo unspecified)	/	22	0	-54	-6	12	/	/
CC(C)c1ccc(CNc2nc(NCC3CC3)nc3ccsc23)cc1	1	71*	0	-61	-1	-3	/	i
COc1ccc(CN(C)C[C@@H]2Oc3c(NS(=O)(=O)c4ccccc4)cccc3C(=O)N([C@H](C)CO)C[C@@H]2C)cc1	1	2	0	2	-4	8	/	/
Cc1cc(N2CCN(C)CC2)nc2ccc(NC(=S)NCCCN3CCN(C)CC3)cc12	10	82*	0	9	-1	78*	-6%	i
CCCCN(CC)CCCNC(=S)Nc1ccc2nc(N3CCN(C)CC3)cc(C)c2c1	/	92*	0	8	-8	89*	13%	i
Cc1c(OCC(=O)NC2CC(C)(C)NC(C)(C)C2)ccc2c1oc(=O)c1ccccc12	-1	72*	0	0	-3	67*	i	i
c1ccc(-c2nc(NCCCN3CCOCC3)c3ccccc3n2)cc1	/	/	/	/	3	?	6%	/
Nc1c2ccccc2nc2ccccc12	0	98*	1	-43*!	0	121*	26µM*	33µM*
Cc1ccc(S(=O)(=O)Nc2ccc3c(c2)C(=O)N([C@H](C)CO)C[C@H](C)[C@@H](CN(C)CC2CCCCC2)OCCCC[C@H](C)O3)cc1	0	41	0	1	4	-3	/	/
COc1ccc(-c2nc(C(=O)NCCCN3CCOCC3)cc3c2[nH]c2ccccc23)cc1OC	/	83*	/	/	0	94*	-21%	i
OCCCNc1c2ccccc2nc2ccccc12	/	95*	0	2	-1	97*	/	53µM*
CNC(=O)C[C@@H]1CC[C@@H]2[C@H](COc3ccc(NC(=O)Nc4c(C)noc4C)cc3C(=O)N2C)O1	0	/	0	0	-1	1	/	/
CC(C(=O)Nc1ccc2c(c1)OCO2)N1CCN(C)CC1 (stereo unspecified)	/	1	0	8	-2	5	/	/
Cn1ccnc1SCC(=O)c1ccc(O)cc1	0	-6	0	7	3	4	/	/
CCN(CC)CCNC(=S)Nc1ccc2nc(N3CCN(C)CC3)cc(C)c2c1	-2	87*	0	12	-10	85*	-14%	i
COc1ccc(S(=O)(=O)Nc2ccc3c(c2)C(=O)N([C@@H](C)CO)C[C@@H](C)[C@@H](CN(C)Cc2ccc(C(=O)O)cc2)OCCCC[C@H](C)O3)cc1	1	7	3	-1	1	3	/	/
Cc1cc(C(=O)Nc2ccc3ccccc3c2)oc1C	1	-10	0	-18	10	-7	/	/
CCN(CC)CCCNC(=O)c1ccc2c3n(nc2c1)-c1ccc(Cl)cc1CO3	0	65*	0	14	0	52*	-4%	i
CCN(CC)CCCN(C(=O)c1ccco1)c1nc(-c2ccc(Cl)cc2)cs1	0	79*	0	-38	-6	59*	6%	i
COc1ccc2nc3cc(Cl)ccc3c(Nc3cc(CN4CCCC4)c(O)c(CN4CCCC4)c3)c2n1	1	101*	3	/	7	124*	3.7µM*	4µM*
C[C@H](CO)N1C[C@H](C)[C@@H](CN(C)C(=O)Nc2ccc(C(F)(F)F)cc2)OCCCC[C@H](C)Oc2ccc(NS(C)(=O)=O)cc2C1=O	0	23	-1	-5	-2	2	/	/
COCCNC(=S)Nc1ccc2nc(N3CCN(C)CC3)cc(C)c2c1	0	52*	0	2	-5	22	/	i
Cc1ccsc1/C=N/NC(=O)c1cccc(S(=O)(=O)Nc2ccccc2Cl)c1	/	4	0	/	/	/	/	/
CC1CCN(CCCNC(=O)c2cc3c(Cl)nc4ccccc4c3s2)CC1	1	50	0	-16	-10	89*	-20%	/
Fc1ccc(F)c(CN2[C@@H]3CNC[C@H]2C3c2ccc(-c3ccccc3)cc2)c1 (stereo partly specified)	0	18	0	4	/	/	/	/
SMILES	E-sel inducer	RAD52 anneal inh	XiGFP reactiv	rRNA inh HTS	PglD inh	RAD54 branch	DNA binding	RAD52 DNA ctr
CC(NC(=O)COC(=O)C1CCN(c2ccc(C(F)(F)F)cn2)CC1)c1ccc(F)cc1 (stereo unspecified)	/	-3	0	-5	11	-11	/	/
COc1ccc2oc3cc(NCCN(C)C)ccc3c(=O)c2c1	0	79*	0	12	2	86*	1%	i
COc1cccc(CNc2nc3cc(-c4ccc(C(=O)N5CCN(C)CC5)cc4)sc3c(=O)n2C)c1	0	20	0	-3	1	18	/	/
C[C@@H]1CN([C@@H](C)CO)C(=O)c2cc(-c3ccc(C#N)cc3)cnc2O[C@H]1CN(C)C(=O)c1ccccc1	0	9	0	-2	3	5	/	/
N#C[C@@H]1[C@H](c2ccc(C3=CCCCC3)cc2)[C@@H](CO)N1C(=O)CN1CCOCC1	0	-26	0	6	-3	2	/	/
Cc1cc2c(cc1S(=O)(=O)Nc1cccc(C)c1C)OCC(=O)N2	1	-5	0	-6	-2	-2	/	/
CO[C@H]1CN(C)C(=O)c2cc(NC(=O)Nc3ccc(Cl)c(Cl)c3)ccc2OC[C@@H](C)NC[C@@H]1C	0	39	0	-4	1	15	/	/
CCOC(=O)c1cnc2ccc(OC)cc2c1Nc1ccc(N2CCN(C)CC2)cc1	0	88*	0	-10	-9	72*	4%	i
COc1ccccc1Nc1c2ccccc2nc2ccccc12	3	49	0	9	-5	59*	3%	/
COc1ccc(NC(=O)c2ccc(-c3ccc(-c4noc(C)n4)cc3C)cc2)cc1N1CCN(C)CC1	1	101*	3	/	-7	54*	3%	i
